This passage reports ED50 and Ki results from ChEMBL document CHEMBL1130218, “Potent anandamide analogs: the effect of changing the length and branching of the end pentyl chain” (J Med Chem, 1997).

The species entered for assay [1] is Mus musculus. The experiment in a line: Hypothermia as measured from changes in rectal (RT) in mice. In kind it is functional. In short, it runs like this:
(§1)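 Separate group of mice; rectal temperature by thermistor probe inserted 25 mm before and 4 min after iv tail-vein injection (ethanol:emulphor:saline 1:1:18, 0.1 mL/10 g).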

The target of assay [2] is T1, Cannabinoid receptor 1 (Mus musculus, UniProt P47746). The experiment in a line: Binding affinity for Cannabinoid receptor 1 in presence of phenylmethylsulfonyl fluoride (PMSF). In short, it runs like this:
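Radioligand binding to P2 membranes (150 µg protein) in 50 mM Tris-HCl, 1 mM EDTA, 3 mM MgCl2, 5 mg/mL BSA, with amidase inhibitor PMSF 50 µM; final ethanol ≤0.4%. 1 h at 30 °C; nonspecific binding with 1 µM CP-55,940; terminated with ice-cold buffer and rapid filtration through PEI-treated filters.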

The species entered for assay [3] is Mus musculus. The assay can be described thus: Ring immobility (RI) in mice. In kind it is functional. In short, it runs like this:
(§2)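 Same mice as temperature test; immediately after temperature reading, mice placed on 5.5 cm ring 16 cm high and motionless time over 5 min recorded; % immobility = time/300 s × 100. iv tail-vein dosing in ethanol:emulphor:saline 1:1:18.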

Assay [4] is filed under the species Mus musculus. The assay can be described thus: Antinociception as measured from the tail - flick response (TF), in mice. In kind it is functional.
The species entered for assay [5] is Mus musculus. The experiment in a line: Inhibition of spontaneous activity (SA) in mice. In kind it is functional. The procedure, abridged:
(§3)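 Measured in the same mice as tail-flick; iv tail-vein dosing in ethanol:emulphor:saline 1:1:18, 0.1 mL/10 g. Immediately after tail-flick (about 4 min post-injection) mice placed in individual photocell cages; beam interruptions over 16 beams counted for 10 min.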

The species entered for assay [6] is Mus musculus. The assay can be described thus: Antinociception as measured from the tail - flick response (TF), in mice; Inactive. Format: functional, organism-based.
The species named for assay [7] is Mus musculus. The assay can be described thus: Hypothermia as measured from changes in rectal (RT) in mice; Inactive. Format: functional, organism-based. The procedure, abridged:
as §1

In assay [8] the target is T1, Cannabinoid receptor 1. The assay can be described thus: Binding affinity for Cannabinoid receptor 1 in absence of phenylmethylsulfonyl fluoride (PMSF). The procedure, abridged:
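Radioligand binding to P2 membranes (150 µg protein) in 50 mM Tris-HCl, 1 mM EDTA, 3 mM MgCl2, 5 mg/mL BSA; ethanolic stocks diluted, final ethanol ≤0.4%; no PMSF. 1 h at 30 °C; nonspecific binding with 1 µM CP-55,940; stopped with ice-cold buffer and rapid filtration through PEI-treated filters.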

Assay [9] is filed under the species Mus musculus. The experiment in a line: Inhibition of spontaneous activity (SA) in mice; Inactive. Format: functional, organism-based. The procedure, abridged:
as §3

For assay [10], the species on record is Mus musculus. The assay can be described thus: Ring immobility (RI) in mice; Inactive. Format: functional, organism-based. The procedure, abridged: as §2

Activity calls are given as the source filed them. No cut-off for these calls is given here.

T1 sequence (P47746 whole entry): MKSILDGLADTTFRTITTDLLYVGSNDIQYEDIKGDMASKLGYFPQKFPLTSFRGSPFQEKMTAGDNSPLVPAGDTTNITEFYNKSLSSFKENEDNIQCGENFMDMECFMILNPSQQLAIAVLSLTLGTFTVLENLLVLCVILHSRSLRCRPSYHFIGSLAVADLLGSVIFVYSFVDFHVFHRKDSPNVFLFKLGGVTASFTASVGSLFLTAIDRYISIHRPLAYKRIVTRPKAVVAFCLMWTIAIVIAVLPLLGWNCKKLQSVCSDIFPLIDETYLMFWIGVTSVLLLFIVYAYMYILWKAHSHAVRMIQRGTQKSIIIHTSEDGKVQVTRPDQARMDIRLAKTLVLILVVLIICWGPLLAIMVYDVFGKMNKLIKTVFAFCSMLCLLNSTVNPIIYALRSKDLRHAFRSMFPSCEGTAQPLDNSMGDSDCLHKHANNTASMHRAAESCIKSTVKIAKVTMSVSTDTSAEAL

For `CCCCCC(C)(C)C/C=C\C/C=C\C/C=C\C/C=C\CCC(C)C(=O)NCCF` (centres undefined), the 50% effective dose (ED50) was determined as 76.2 mg/kg in the assay filed under Mus musculus [1], 11.4 mg/kg in the assay listed under Mus musculus [3], 4.12 mg/kg in the assay filed under Mus musculus [4] and 3.14 mg/kg in the assay listed under Mus musculus [5]. The Ki at Cannabinoid receptor 1 [2] amounted to 7.7 nM.

As to `CCCCCC/C=C\C/C=C\C/C=C\C/C=C\CCCC(=O)NCCO`, the ED50 entry in the assay listed under Mus musculus [6], in the assay filed under Mus musculus [7], in the assay listed under Mus musculus [9] and in the assay listed under Mus musculus [10] was “inactive” throughout. Further, the Ki at Cannabinoid receptor 1 [2] worked out at 24 nM; at Cannabinoid receptor 1 [8], 3060 nM.

For the compound `CCCCCCC/C=C\C/C=C\C/C=C\C/C=C\CCCC(=O)NCCO`, the ED50 entry in the assay listed under Mus musculus [6], in the assay filed under Mus musculus [7] and in the assay filed under Mus musculus [10] was “inactive” in each case. The Ki is 55 nM on Cannabinoid receptor 1 [2] and 1780 nM on Cannabinoid receptor 1 [8]. Also, the median effective dose (ED50) in the assay filed under Mus musculus [5] turned out to be 20.4 mg/kg.

As to `CCCCCCCCC/C=C\C/C=C\C/C=C\C/C=C\CCCC(=O)NCCO`, the Ki was determined as 25 nM on Cannabinoid receptor 1 [2] and 79 nM on Cannabinoid receptor 1 [8]. Also, the values for the 50% effective dose (ED50) in the assay filed under Mus musculus [3], in the assay filed under Mus musculus [4] and in the assay filed under Mus musculus [5] were 5.13 mg/kg, 14.4 mg/kg and 7.35 mg/kg, respectively. In the assay filed under Mus musculus [7], the ED50 entry is “inactive”.

Take `CCCCCCC(C)(C)/C=C\C/C=C\C/C=C\C/C=C\CCC(C)C(=O)NCCF` (centres undefined): the ED50 in the assay filed under Mus musculus [1] came out at 3.6 mg/kg; in the assay filed under Mus musculus [3] it was 3.11 mg/kg; in the assay listed under Mus musculus [4], 0.86 mg/kg; in the assay filed under Mus musculus [5], 3.48 mg/kg. Moreover, the inhibition constant (Ki) on Cannabinoid receptor 1 [2] turned out to be 1 nM.

`CCCCC/C=C\C/C=C\C/C=C\C/C=C\CCC(C)C(=O)NCCF` (centres undefined): the 50% effective dose (ED50) amounted to 2.73 mg/kg in the assay filed under Mus musculus [1], 1.6 mg/kg in the assay listed under Mus musculus [3], 6.99 mg/kg in the assay filed under Mus musculus [4] and 4.78 mg/kg in the assay listed under Mus musculus [5]. In addition, the figures for the Ki on Cannabinoid receptor 1 [2] and at Cannabinoid receptor 1 [8] were 5.7 nM and 15 nM, respectively.

Regarding `CCCCCC(C)C/C=C\C/C=C\C/C=C\C/C=C\CCC(C)C(=O)NCCF` (centres undefined), the median effective dose (ED50) was found to be 0.24 mg/kg in the assay filed under Mus musculus [1], 2.67 mg/kg in the assay filed under Mus musculus [3], 4.08 mg/kg in the assay listed under Mus musculus [4] and 2.09 mg/kg in the assay listed under Mus musculus [5]. Moreover, the Ki on Cannabinoid receptor 1 [2] was found to be 3.3 nM.

On to `CCCCC(C)(C)C/C=C\C/C=C\C/C=C\C/C=C\CCCC(=O)NCCO`, for which the ED50 entry in the assay filed under Mus musculus [6], in the assay filed under Mus musculus [7] and in the assay filed under Mus musculus [10] was “inactive” in each case. The Ki at Cannabinoid receptor 1 [2] amounted to 48 nM; at Cannabinoid receptor 1 [8], 382 nM. Moreover, it took a dose of 44.1 mg/kg to reach the 50% effect level in the assay listed under Mus musculus [5] (ED50).

As for `CCCCCCCC/C=C\C/C=C\C/C=C\C/C=C\CCC(C)C(=O)NCCF` (centres undefined), at Cannabinoid receptor 1 [2], the Ki was 8.2 nM. Besides, the figures for the ED50 in the assay filed under Mus musculus [3], in the assay listed under Mus musculus [4] and in the assay filed under Mus musculus [5] were 6.37 mg/kg, 15.3 mg/kg and 3.52 mg/kg, respectively. The ED50 result in the assay filed under Mus musculus [7] was “inactive”.

In the case of `CCCCCCC(C)(C)/C=C\C/C=C\C/C=C\C/C=C\CCCC(=O)NCCO`, the ED50 worked out at 7.49 mg/kg in the assay filed under Mus musculus [1], 1.17 mg/kg in the assay listed under Mus musculus [3], 2.16 mg/kg in the assay filed under Mus musculus [4] and 2.17 mg/kg in the assay listed under Mus musculus [5]. Moreover, the Ki at Cannabinoid receptor 1 [2] turned out to be 7 nM.

Consider `CCCCCCC(C)/C=C\C/C=C\C/C=C\C/C=C\CCC(C)C(=O)NCCF` (centres undefined), for which the ED50 in the assay listed under Mus musculus [1] stood at 0.08 mg/kg; in the assay filed under Mus musculus [3], 2.22 mg/kg; in the assay listed under Mus musculus [4], 1.3 mg/kg; in the assay filed under Mus musculus [5], 1.15 mg/kg. Moreover, at Cannabinoid receptor 1 [2], the inhibition constant (Ki) is 4.8 nM.

With `CCCCCc1cc(O)c2c(c1)OC(C)(C)C1CCC(C)=C[C@@H]21` (single isomer, unassigned) [DRONABINOL], the 50% effective dose (ED50) was found to be 1.4 mg/kg in the assay listed under Mus musculus [1], 1.5 mg/kg in the assay listed under Mus musculus [3], 1.4 mg/kg in the assay filed under Mus musculus [4] and 1 mg/kg in the assay filed under Mus musculus [5].

For the compound `CCCCCCCC(C)(C)/C=C\C/C=C\C/C=C\C/C=C\CCC(C)C(=O)NCCF` (centres undefined), at Cannabinoid receptor 1 [2], the inhibitory constant (Ki) worked out at 14 nM. Besides, the ED50 came out at 33.3 mg/kg in the assay listed under Mus musculus [3], 12.8 mg/kg in the assay listed under Mus musculus [4] and 20.3 mg/kg in the assay listed under Mus musculus [5]. For the same compound, the ED50 result in the assay listed under Mus musculus [7] is “inactive”.

Regarding `CCCCCC(C)(C)C/C=C\C/C=C\C/C=C\C/C=C\CCCC(=O)NCCO`, the 50% effective dose (ED50) in the assay filed under Mus musculus [1] came to 9.38 mg/kg; in the assay listed under Mus musculus [3], 5.05 mg/kg; in the assay filed under Mus musculus [4], 57.3 mg/kg; in the assay filed under Mus musculus [5] it was 3.36 mg/kg. Besides, the Ki was determined as 19 nM on Cannabinoid receptor 1 [2] and 39 nM on Cannabinoid receptor 1 [8].

Consider `CCCCCCCC/C=C\C/C=C\C/C=C\C/C=C\CCCC(=O)NCCO`, for which the ED50 entry in the assay filed under Mus musculus [6] and in the assay filed under Mus musculus [9] was “inactive” throughout. Also, the Ki worked out at 18 nM at Cannabinoid receptor 1 [2] and 156 nM at Cannabinoid receptor 1 [8].

Take `CCCCCC(C)C/C=C\C/C=C\C/C=C\C/C=C\CCCC(=O)NCCO` (centres undefined): the ED50 in the assay filed under Mus musculus [1] was 12.2 mg/kg; in the assay filed under Mus musculus [3], 5.29 mg/kg; in the assay listed under Mus musculus [4], 5.48 mg/kg; in the assay filed under Mus musculus [5], 6.22 mg/kg. The inhibition constant Ki on Cannabinoid receptor 1 [2] was 11 nM; on Cannabinoid receptor 1 [8], 51 nM.

Consider `CCCCC/C=C\C/C=C\C/C=C\C/C=C\CCCC(=O)NCCO` [ANANDAMIDE], for which the median effective dose (ED50) in the assay listed under Mus musculus [1] is 26.5 mg/kg; in the assay listed under Mus musculus [3] it was 19.1 mg/kg; in the assay filed under Mus musculus [4] it was 6.2 mg/kg; in the assay filed under Mus musculus [5], 17.9 mg/kg.

As a reminder, the ED50 is the dose that gives a 50% effect, or the effect in half of the subjects. For orientation: Ki means a dissociation constant, usually derived from enzyme kinetics or from competition with a known ligand.
